Source: ChEMBL document CHEMBL1155880, “Slow self-activation enhances the potency of viridin prodrugs” (J Med Chem, 2008)

Experiments:
A549 [1] = assay: Cellular uptake in human A549 cells at 10 uM by FACS relative to initial rate; assay type: ADME, cell-based; conditions: a549, 10 µM
Procedure, shortened: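 A549 cells incubated with 10 μM NBD-labelled compound for varying times, then detached with trypsin and analysed by FACS. Fluorescence over time is expressed as relative cellular fluorescence: the geometric mean of exposed cells divided by the geometric mean of unexposed cells.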

A549 [2] = assay: Antiproliferative activity against human A549 cells after 48 hrs by SRB method; assay type: functional, cell-based; conditions: A549, 48 h
[3] = Chemical stability assessed as half-times of wortmannin formation at pH 6.8 in phosphate buffer saline; assay type: physicochemical
Procedure, shortened: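 Compounds were incubated at 1.5 mM Wm equivalents in PBS, pH 6.8, 37°C. Wm (or NBD-Wm) formation was followed by reverse-phase C18 HPLC with methyl-4-hydroxybenzoate as internal standard. For NBD derivatives, 10% acetonitrile and 5% DMSO were added to keep the released product in solution. Half-lives of formation were derived from this.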

| Structure (SMILES) | Drug uptake (A549 [1]) | Activity [3] [h] | IC50 (A549 [2]) [µM] |
| --- | --- | --- | --- |
| COC[C@H]1OC(=O)c2coc3c2[C@@]1(C)C1=C(C3=O)[C@@H]2CCC(=O)[C@@]2(C)C[C@H]1OC(=O)CCCCN(C)c1ccc([N+](=O)[O-])c2nonc12 | 1 | – | 12.2 |
| COC[C@H]1OC(=O)/C(=C\N(C)CCCCCC(=O)O)C2=C(O)C(=O)C3=C([C@H](OC(=O)CCCCN(C)c4ccc([N+](=O)[O-])c5nonc45)C[C@]4(C)C(=O)CC[C@@H]34)[C@]21C | 0.187 | 8 | 3.85 |
| COC[C@H]1OC(=O)/C(=C\N2CCCC2C(=O)O)C2=C(O)C(=O)C3=C([C@H](OC(C)=O)C[C@]4(C)C(=O)CC[C@@H]34)[C@]21C (stereo partly drawn) | – | 9.9 | 1.79 |
| COC[C@H]1OC(=O)/C(=C\NCCCCC(=O)O)C2=C(O)C(=O)C3=C([C@H](OC(C)=O)C[C@]4(C)C(=O)CC[C@@H]34)[C@]21C | – | > 100 | 27.9 |
| COC[C@H]1OC(=O)c2coc3c2[C@@]1(C)C1=C(C3=O)[C@@H]2CCC(=O)[C@@]2(C)C[C@H]1OC(C)=O [WORTMANNIN] | – | – | 11.4 |

Continued, in another order:

| Drug uptake (A549 [1]) | Activity [3] [h] | Structure (SMILES) | IC50 (A549 [2]) [µM] |
| --- | --- | --- | --- |
| 0.0271 | > 100 | COC[C@H]1OC(=O)/C(=C\NCCCCCC(=O)O)C2=C(O)C(=O)C3=C([C@H](OC(=O)CCCCN(C)c4ccc([N+](=O)[O-])c5nonc45)C[C@]4(C)C(=O)CC[C@@H]34)[C@]21C | 48.7 |
| – | 8.7 | COC[C@H]1OC(=O)/C(=C\N(C)CCCCCC(=O)O)C2=C(O)C(=O)C3=C([C@H](OC(C)=O)C[C@]4(C)C(=O)CC[C@@H]34)[C@]21C | 0.96 |
| 1.199 | 1.87 | COC[C@H]1OC(=O)/C(=C\N(C)c2ccncc2)C2=C(O)C(=O)C3=C([C@H](OC(=O)CCCCN(C)c4ccc([N+](=O)[O-])c5nonc45)C[C@]4(C)C(=O)CC[C@@H]34)[C@]21C | 9.99 |
| – | > 100 | COC[C@H]1OC(=O)/C(=C\NCCCCC(NC(C)=O)C(=O)O)C2=C(O)C(=O)C3=C([C@H](OC(C)=O)C[C@]4(C)C(=O)CC[C@@H]34)[C@]21C (stereo partly drawn) | 29.8 |
| 1 | 2.3 | COC[C@H]1OC(=O)/C(=C\N(C)c2ccncc2)C2=C(O)C(=O)C3=C([C@H](OC(C)=O)C[C@]4(C)C(=O)CC[C@@H]34)[C@]21C | 9.86 |
